The species named for experiment [1] is Cavia porcellus. The experiment in a line: Percent contraction induced by compound at […] in guinea pig gall bladder was determined. The format is functional.
Experiment [2] concerns the target T1, Gastrin/cholecystokinin type B receptor (Homo sapiens, UniProt P32239).
T1 sequence (P32239 whole entry): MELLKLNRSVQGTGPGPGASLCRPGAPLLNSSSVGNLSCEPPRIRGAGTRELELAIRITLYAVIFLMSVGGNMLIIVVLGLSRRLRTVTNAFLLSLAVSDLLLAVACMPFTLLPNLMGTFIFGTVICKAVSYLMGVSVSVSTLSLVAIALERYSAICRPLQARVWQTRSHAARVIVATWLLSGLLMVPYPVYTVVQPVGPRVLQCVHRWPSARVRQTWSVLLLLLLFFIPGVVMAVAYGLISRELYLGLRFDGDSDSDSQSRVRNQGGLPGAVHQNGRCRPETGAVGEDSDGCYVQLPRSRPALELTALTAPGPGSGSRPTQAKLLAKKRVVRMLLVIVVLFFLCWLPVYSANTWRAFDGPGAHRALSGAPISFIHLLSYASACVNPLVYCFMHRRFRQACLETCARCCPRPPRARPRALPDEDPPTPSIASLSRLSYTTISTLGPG
Nature of the experiment: Displacement of CCK-8 from human Cholecystokinin type B receptor expressing CHO cell membranes. Particulars: for Log IC50: cho.

The target in experiment [3] is T2, Cholecystokinin receptor type A (Homo sapiens, UniProt P32238).
T2 sequence (P32238 whole entry): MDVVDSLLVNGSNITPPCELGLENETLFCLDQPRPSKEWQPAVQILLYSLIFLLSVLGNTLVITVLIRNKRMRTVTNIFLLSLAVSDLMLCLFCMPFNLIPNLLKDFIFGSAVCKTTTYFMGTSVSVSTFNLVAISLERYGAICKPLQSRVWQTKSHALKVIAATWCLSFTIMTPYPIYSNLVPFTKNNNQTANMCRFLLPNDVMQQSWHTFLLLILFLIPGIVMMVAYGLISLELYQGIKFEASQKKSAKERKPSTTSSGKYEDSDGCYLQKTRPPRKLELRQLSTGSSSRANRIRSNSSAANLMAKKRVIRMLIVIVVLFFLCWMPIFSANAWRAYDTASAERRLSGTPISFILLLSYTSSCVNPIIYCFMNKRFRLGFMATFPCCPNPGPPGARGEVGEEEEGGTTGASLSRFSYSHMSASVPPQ
The experiment in a line: Displacement of CCK-8 from CHO cell membranes expressing human Cholecystokinin type A receptor. The note with it: for Log IC50: cho.

Experiment [4] has as its target T3, Cholecystokinin receptor type A (Cavia porcellus, UniProt Q63931).
T3 sequence (Q63931 whole entry): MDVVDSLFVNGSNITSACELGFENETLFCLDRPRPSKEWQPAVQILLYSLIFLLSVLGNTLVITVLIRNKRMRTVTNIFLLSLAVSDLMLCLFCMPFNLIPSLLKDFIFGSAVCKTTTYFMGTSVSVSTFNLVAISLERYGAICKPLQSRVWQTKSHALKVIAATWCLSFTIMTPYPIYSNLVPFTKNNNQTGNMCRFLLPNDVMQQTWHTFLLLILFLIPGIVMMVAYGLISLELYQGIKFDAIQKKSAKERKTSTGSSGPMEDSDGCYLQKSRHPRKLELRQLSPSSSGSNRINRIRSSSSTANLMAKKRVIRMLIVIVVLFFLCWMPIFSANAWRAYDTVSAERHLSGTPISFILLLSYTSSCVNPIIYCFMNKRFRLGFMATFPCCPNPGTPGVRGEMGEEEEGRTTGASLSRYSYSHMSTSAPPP
Nature of the experiment: Antagonist activity against CCK-8 induced responses in guinea pig gall bladder was determined. The experiment is classed as functional, tissue-based. The note with it: for Kb: read-out: pA2 (converted). The essentials: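 Isolated guinea pig gallbladder rings in physiological salt solution at 37 °C, 95% O2/5% CO2, pH 7.4, under 1 g resting tension, with isometric force recording. Tissues from at least three animals were incubated 60 min with antagonist (three to five concentrations), then given a cumulative sulfated CCK-8 curve. Paired untreated tissue served as time/solvent control for the concentration ratio. pA2 was derived by Schild analysis.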

The species entered for experiment [5] is Cavia porcellus. Nature of the experiment: Percent contraction induced by compound at […] in guinea pig gall bladder was determined; Inactive. The format is functional.
The species named for experiment [6] is Cavia porcellus. The experiment in a line: Effective concentration required to induce contraction of guinea pig gall bladder.

Active and inactive are the calls of the source. The rule behind the calls is not given here.

`CC(=O)N[C@@H](Cc1c[nH]c2ccccc12)C(=O)N[C@@H](CCCCNC(=O)Nc1ccccc1C)C(=O)N[C@@H](CC(=O)O)C(=O)N[C@@H](Cc1ccc(C)cc1)C(N)=O` [listing 1 of 2 here]: the Activity in the experiment listed under Cavia porcellus [1] is on record as 105%.
Turning to `CC(=O)N[C@@H](Cc1c[nH]c2ccccc12)C(=O)N[C@@H](Cc1ccc(NC(=O)Nc2ccccc2Cl)cc1)C(=O)N[C@@H](CC(=O)O)C(=O)N[C@@H](Cc1ccc(C)cc1)C(N)=O`, the figures for the IC50 in experiment [2] and in experiment [3] were 63100 nM and 100 nM, respectively. Further, the Kb in experiment [4] was 79.4 nM.
As to `CC(=O)N[C@@H](Cc1c[nH]c2ccccc12)C(=O)N[C@@H](Cc1ccc(NC(=O)Nc2ccccc2C)cc1)C(=O)N[C@@H](CC(=O)O)C(=O)N[C@@H](Cc1ccc(C)cc1)C(N)=O`, the IC50 in experiment [2] is 100000 nM; in experiment [3], 31.6 nM. Further, the Kb in experiment [4] is 39.8 nM.
On to `CC(=O)N[C@@H](Cc1c[nH]c2ccccc12)C(=O)NC(Cc1ccc(NC(=O)Nc2ccccc2Cl)cc1)C(=O)N[C@@H](CC(=O)O)C(=O)N[C@H](Cc1ccc(C)cc1)C(N)=O` (stereo not given in full), for which the outcome in the experiment listed under Cavia porcellus [5] was inactive.
In turn, `CC(=O)N[C@@H](Cc1c[nH]c2ccccc12)C(=O)N[C@@H](CCCCNC(=O)Nc1ccccc1Cl)C(=O)N[C@@H](CC(=O)O)C(=O)N[C@@H](Cc1ccc(C)cc1)C(N)=O` [listing 1 of 2 here] gave an Activity in the experiment listed under Cavia porcellus [1] of 117%.
Consider `CC(=O)N[C@H](Cc1c[nH]c2ccccc12)C(=O)NC(Cc1cccc(NC(=O)Nc2ccccc2C)c1)C(=O)N[C@H](CC(=O)O)C(=O)N[C@@H](Cc1ccc(C)cc1)C(N)=O` (stereo not given in full), for which the “Log IC50” value in experiment [2] is -4.3; in experiment [3], -7.2. In addition, the pA2 in experiment [4] came out at 7.4. The outcome in the experiment filed under Cavia porcellus [5] was inactive.
In the case of `CC(=O)N[C@@H](Cc1c[nH]c2ccccc12)C(=O)N[C@@H](CCCCNC(=O)Nc1ccccc1C)C(=O)N[C@@H](CC(=O)O)C(=O)N[C@@H](Cc1ccc(C)cc1)C(N)=O` [listing 2 of 2 here], the IC50 in experiment [2] is 5010 nM; in experiment [3], 20 nM. Moreover, in the experiment filed under Cavia porcellus [6], the EC50 is 1.58 nM.
For `Cc1cccc(NC(=O)N[C@@H]2N=C(c3ccccc3)c3ccccc3N(C)C2=O)c1` [L-365260], the 50% inhibitory concentration (IC50) in experiment [3] is 158 nM. In other words, the sub-micromolar range.
As for `CC(=O)N[C@@H](Cc1c[nH]c2ccccc12)C(=O)NC(Cc1cccc(NC(=O)Nc2ccccc2C)c1)C(=O)N[C@@H](CC(=O)O)C(=O)N[C@H](Cc1ccc(C)cc1)C(N)=O` (stereo not given in full), the “Log IC50” value in experiment [2] is recorded as -5; in experiment [3], -7. In experiment [4], this compound returned a pA2 of 7.2. Also, the result in the experiment filed under Cavia porcellus [5] was inactive.
As to `CC(=O)N[C@@H](Cc1c[nH]c2ccccc12)C(=O)NC(Cc1ccc(NC(=O)Nc2ccccc2C)cc1)C(=O)N[C@@H](CC(=O)O)C(=O)N[C@H](Cc1ccc(C)cc1)C(N)=O` (stereo not given in full), the result in the experiment filed under Cavia porcellus [5] was inactive.
As to `CC(=O)N[C@@H](Cc1c[nH]c2ccccc12)C(=O)N[C@@H](CCCCNC(=O)Nc1ccccc1Cl)C(=O)N[C@@H](CC(=O)O)C(=O)N[C@@H](Cc1ccc(C)cc1)C(N)=O` [listing 2 of 2 here], the “Log IC50” value was -6 in experiment [2] and -8.3 in experiment [3]. Besides, the concentration giving a half-maximal response (EC50) in the experiment listed under Cavia porcellus [6] is 0.501 nM.

By IC50 is commonly meant the concentration at which inhibition is half-maximal. The term pA2 denotes a measure of antagonist potency on a negative log scale. Read a low pA2 as lower antagonist potency. A word on the EC50: it is the concentration giving half of the maximal effect. Low readings indicate a more potent agent, high ones a less potent agent.

Source of the values: ChEMBL document CHEMBL1128735, “CCK-A receptor selective antagonists derived from the CCK-A receptor selective tetrapeptide agonist Boc-Trp-Lys(Tac)-Asp-MePhe-NH2 (A-71623)” (J Med Chem, 1995).
